APP transl inh – APP translation inhibition; 190,000 compounds, 0.82% hits; SH-SY5Y APP 5'UTR-luciferase reporter, luminescence; inhibition, % at 2 µM;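 active = inhibition above a set limit, derived from the sample mean plus 3 SD, cut at about 45% in these data; inconclusive = one replicate passes the limit while the other fails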
aSyn UTR inh – 5' untranslated region of α-synuclein, MLPCN primary screen | alpha-synuclein 5'UTR reporter, inhibitor activity | inhibition, % (tested at 7.5 µM) | 300,000 compounds, 0.82% hits; in the data active = inhibition above about 60%; inconclusive = no clear call, values can overlap the other calls;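 also: H4 neuroglioblastoma cells stably carrying SNCA 5'UTR luciferase fusion; 0% = DMSO wells and 100% = positive control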
697 NFkB inh – inhibitors of the PMA/ionomycin-induced NF-kB reporter in 697 B cells | 697 B-cell NF-kB luciferase reporter, 16 h | inhibition, % at 4 µM | 330,000 compounds, 0.33% hits | AID 435022; in the data active = inhibition above about 35%
Jurkat NFkB inh – inhibitors of the PMA/ionomycin-induced NF-kB reporter in Jurkat cells; PMA/ionomycin-induced NF-kB luciferase reporter, luminescence; inhibition, % at 4 µM; 330,000 compounds, 0.53% hits; in the data active = inhibition above about 50%
H9c2 TAG inh – inhibitors of triacylglycerol accumulation; 230,000 compounds, 0.66% hits; inhibition, % at 12.5 µM; H9c2 cells, Nile Red lipid (TAG) fluorescence; cells loaded with 200 µM oleic acid; AID 651582;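 active = pattern-corrected inhibition of lipid staining of at least 50% with the nuclear-stain viability signal not falling by more than 50%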;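 also: 0% = DMSO wells and 100% = triacsin C control wells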
Lipid droplet – modulators of hepatic lipid droplet formation. AML12 mouse hepatocytes, oleate lipid droplets, BODIPY imaging. 240,000 compounds, 0.4% hits. AID 1656. inhibition, % at 6.5 µM;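 active = lipid droplet intensity inhibited by at least 50%, with more than 500 cells counted; inconclusive = wells with under 300 cells, treated as cytotoxic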
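Test system: AML12 hepatocytes (mouse); reagent: oleate loading, 100 µM; dosing: one dose, 6.5 µM compound; incubation: overnight exposure; signal: fluorescence imaging, 20x objective, two fields per well; read-out basis: % inhibition of corrected integrated BODIPY droplet signal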
Hep lipid conf – hepatic lipid droplet formation inhibition, confirmed | shares compounds with Lipid droplet | AML12 mouse hepatocytes, BODIPY lipid droplet imaging; droplets induced with 100 µM oleic acid | inhibition, % at 5.2 µM | 870 compounds, 65% hits | AID 463183;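 active = inhibition of lipid droplet metric at least 50%, with more than 300 cells in each of four replicates; inconclusive = wells under 300 cells, flagged as toxic or low count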;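 also: plate controls were DMSO with oleic acid for no effect and 5 µM Triacsin-C for full effect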
AML12 cytotox – counter-screen for cytotoxicity in AML12 mouse hepatocytes; shares compounds with Lipid droplet; DAPI nuclear morphology cytotoxicity imaging; hits give high values; cells fed 100 µM oleate overnight; z-score at 5 µM; 870 compounds, 3% hits; AID 463200; in the data active = z-score above about 6.3;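 also: compound exposure lasted overnight at 37 °C before fixation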
AML12 tox ATP – AML12 hepatocyte cytotoxicity, confirmed. AML12 mouse hepatocyte viability, ATP luminescence; cells loaded with 100 µM oleic acid. 530 tested, under 10 active. shares compounds with Lipid droplet. AID 463219. cytotoxicity, % at 50 µM;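 active = cytotoxicity above 50% in each of four replicates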;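 also: compound exposure lasted overnight at 37 °C before the ATP read; 0% = DMSO-treated cells and 100% = wells with no cells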
Jurkat NFkB conf – inhibitors of the PMA/ionomycin-induced NF-kB reporter in Jurkat cells, retest. Jurkat NF-kB luciferase, 16 h. 2,700 compounds, 27% hits. shares compounds with Jurkat NFkB inh. inhibition, % at 4 µM;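 active = inhibition reaching about 45% at 4 µM in either replicate, limit read from the data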;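 also: plate controls were PMA/ionomycin stimulated DMSO wells for no effect and unstimulated DMSO wells for full effect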
H9c2 TAG conf – confirmation of triacylglycerol accumulation inhibitors; H9c2 lipid accumulation, Nile Red fluorescence; cells loaded with 200 µM oleic acid; 990 compounds, 71% hits; shares compounds with H9c2 TAG inh; AID 651629; inhibition, % at 12.5 µM;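 active = mean inhibition across replicates of 40% or more; inactive = mean inhibition below 40%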;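 also: plate controls were DMSO only wells for no effect and Triacsin C treated wells for full effect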
Numbers without * were called inactive; ? = inconclusive; / = no result given. Only some compounds are listed: those with a hit (about 1.9% of all), similar ones and a draw of the others.

SMILES	APP transl inh	aSyn UTR inh	697 NFkB inh	Jurkat NFkB inh	H9c2 TAG inh	Lipid droplet	Jurkat NFkB conf	others
COc1ccc(C(C(=O)NC(C)(C)C)N(CC2CCCO2)C(=O)CCC(=O)Nc2cc(C)on2)cc1 (stereo unspecified)	/	2	-5	-4	50*	58*	/	Hep lipid conf=90*;AML12 cytotox=-0.95;AML12 tox ATP=0;H9c2 TAG conf=32
Cc1ccc(C2=Nc3ccccc3N=C(C(Cl)Cl)C2)cc1	-109	-76	-149	-162	1	-30	-91
O=c1c2ccccc2oc2cc(NCCCn3ccnc3)ccc12	/	-45	-218	-178	8	/	-84
NNC(=O)c1cnn(-c2ccccc2)c1-n1cccc1	25	5	4	-2	6	5	/
O=c1c2c3c(sc2nc(NCCO)n1-c1ccccc1)CCCC3	/	3	23	17	/	-5	/
CCOC(=O)[C@@H]1[C@H]2COc3ccc(Br)cc3[C@@H]2N2C(=O)N(c3ccc(C(F)(F)F)cc3)C(=O)[C@@]12C	/	-1	4	1	52*	52*	/	Hep lipid conf=76*;AML12 cytotox=-0.14;AML12 tox ATP=5;H9c2 TAG conf=69*
Nc1ccc2nc(-c3ccccc3)c(-c3ccccc3)nc2c1	/	14	-19	14	/	-14	/
C=CCn1c2ccccc2c(=O)c2cc(C#CC3(O)CCCCC3)ccc21	/	-170	-231	-277	-3	-2	-89
c1ccc(-c2nc(N3CCOCC3)cc(N3CCOCC3)n2)cc1	1	-7	3	-4	51*	67*	/	Hep lipid conf=92*;AML12 cytotox=-0.2;AML12 tox ATP=25;H9c2 TAG conf=54*
COc1cc(NC(=O)c2ccc([N+](=O)[O-])o2)ccc1NC(=O)c1cccs1	35	-82	27	25	84	12	/
O=C1CC(c2cccc(Cl)c2)c2cc3c(cc2N1)CCC3 (stereo unspecified)	34	49	-60	56*	/	/	35
COc1cc2c(cc1NC(=O)CCC(=O)O)oc1ccccc12	/	-11	-18	-8	/	0	/
O=C(COC(=O)/C=C/c1ccc(C(F)(F)F)cc1)NCc1ccco1	/	7	6	-4	1	2	/
C=CCNc1ncnc2c1cnn2-c1ccc(OC)cc1	-148	-20	-130	-154	/	/	-80
Cc1ccc(NC(=O)C(C)c2ccc([N+](=O)[O-])cc2)cc1Cl (stereo unspecified)	1	12	12	10	/	-2	/
COc1ccc2c(c1)c(CC(=O)Nc1ccc(C)cc1)c(C)n2C(=O)c1ccc(Cl)cc1	-16	36	-23	5	61*	80*	/	Hep lipid conf=106*;AML12 cytotox=0.051;AML12 tox ATP=30;H9c2 TAG conf=50*
O=C1C(NS(=O)(=O)c2cccs2)=C(N2CCN(c3cccc(C(F)(F)F)c3)CC2)C(=O)c2ccccc21	-4	-3	-2	-8	60*	52*	/	Hep lipid conf=113*;AML12 cytotox=-0.37;AML12 tox ATP=12;H9c2 TAG conf=78*
O=[N+]([O-])c1ccc(N/N=C/c2cccc(O)c2O)cc1	/	-170	-112	81*	/	8	-5
COc1ccc(C2NC(c3ccc(OC)cc3)C(C)C(=O)C2C)cc1 (stereo unspecified)	/	0	5	-16	/	/	/
Cc1oc(-c2ccc(Cl)cc2)nc1CS(=O)CC(=O)NCCCN1CCN(Cc2ccccc2)CC1 (stereo unspecified)	/	23	-9	65*	/	-14	41
CCOc1ccccc1NC(=O)CCC(=O)Nc1ccccc1OCC	4	10	-14	-4	59*	60*	/	Hep lipid conf=94*;AML12 cytotox=-0.26;AML12 tox ATP=12;H9c2 TAG conf=49*
Cn1cc(Cc2ccc(C(=O)N3CCN(Cc4ccccc4)CC3)cn2)c2ccccc21	/	/	/	/	1	/	/
CC(C)(C)c1ccc(C(=O)Nc2ccc(Oc3cccnc3)nc2)cc1	/	-45	-38	52*	-10	-12	48
CN(C)S(=O)(=O)c1ccc(NC(=O)CSc2nnc(-c3ccco3)o2)cc1	/	/	-6	-12	-20	/	/
CCOc1ccc(N(CC(=O)Nc2ccccc2OCC)S(=O)(=O)c2c(C)noc2C)cc1	/	95*	-25	57*	/	?	62*
SMILES	APP transl inh	aSyn UTR inh	697 NFkB inh	Jurkat NFkB inh	H9c2 TAG inh	Lipid droplet	Jurkat NFkB conf	others
CCCCCC(=O)Nc1cc(S(=O)(=O)N2CCOCC2)ccc1N1CCCCC1	/	-1	-2	13	2	/	/
Cn1c(=O)cc(SCC(=O)N2CCN(Cc3ccc4c(c3)OCO4)CC2)c2ccccc21	-4	-10	12	1	5	/	/
COCCn1c(SCC(=O)Nc2nnc(C)s2)nnc1-c1ccoc1C	-3	7	10	3	-1	0	/
COC(=O)c1ccc(-c2ccc(Cl)cc2)nc1C	-179	-126	-181	-172	/	-5	-95
O=S(=O)(Nc1ccc(F)cc1Cl)c1ccc(-c2cnc(C3CC3)o2)cc1	/	68*	-26	52*	/	-123	52*
C=C(C(=O)c1ccccc1)C(c1ccccc1)C(C)C(=O)c1ccccc1 (stereo unspecified)	-6	-9	0	-4	6	-26	/
COC(=O)[C@H](CC(C)C)NS(=O)(=O)c1ccc(F)cc1Br	/	/	/	/	-3	/	/
O=C1c2cccc3c(N4CCCCC4)ccc(c23)C(=O)N1c1ccc(Cl)cn1	-18	/	/	/	/	/	/
CCOC(=O)Nc1ccc(S(=O)(=O)N2CCC(c3nc4ccccc4[nH]3)CC2)cc1	/	/	/	/	17	/	/
COc1cccc(C2CC(=O)Nc3cc4c(cc32)CCC4)c1 (stereo unspecified)	57*	84*	-56	61*	7	-10	51*
CCc1nn2c(N3CCOCC3)cc(C)nc2c1-c1ccc(F)cc1	-11	12	-24	-11	70*	88*	/	Hep lipid conf=110*;AML12 cytotox=0.76;AML12 tox ATP=2;H9c2 TAG conf=64*
CSc1nc(N)n2nc(-c3ccc(Cl)cc3)cc2n1	/	-59	-206	-165	0	14	-90
COCCN(CC1CCCN(C2Cc3ccccc3C2)C1)C(=O)CCC(N)=O (stereo unspecified)	/	-4	-12	0	/	-18	/
CCOC(=O)C1=C(c2ccccc2)N=C2SCC(=O)N2C1c1ccc(OC)c(OC)c1 (stereo unspecified)	-6	-2	-1	-16	/	16	/
